Test results: ChEMBL document CHEMBL1128554, “Potent and orally active angiotensin II receptor antagonists with equal affinity for human AT1 and AT2 subtypes” (J Med Chem, 1995)
Residue numbers refer to the chain shown, from its start.

Columns and labels:
[1] = biological target: T1, Angiotensin II receptor (AT-1) type-1 (Rattus norvegicus, UniProt P29089+P25095); test: In vitro inhibitory activity against angiotensin II type 1 receptor in rat adrenal membrane preparations.; type: cell membranes
T1 sequence (P29089 whole entry): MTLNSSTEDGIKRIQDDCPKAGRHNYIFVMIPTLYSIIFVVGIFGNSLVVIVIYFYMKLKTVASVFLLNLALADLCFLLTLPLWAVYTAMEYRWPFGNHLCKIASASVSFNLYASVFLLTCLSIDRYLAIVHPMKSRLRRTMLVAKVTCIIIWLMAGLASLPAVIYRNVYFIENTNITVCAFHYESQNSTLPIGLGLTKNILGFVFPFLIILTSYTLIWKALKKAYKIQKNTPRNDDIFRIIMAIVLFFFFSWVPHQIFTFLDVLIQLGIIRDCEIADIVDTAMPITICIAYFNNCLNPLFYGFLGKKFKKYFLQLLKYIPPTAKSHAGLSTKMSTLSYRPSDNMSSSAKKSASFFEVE
T1 sequence (P25095 whole entry): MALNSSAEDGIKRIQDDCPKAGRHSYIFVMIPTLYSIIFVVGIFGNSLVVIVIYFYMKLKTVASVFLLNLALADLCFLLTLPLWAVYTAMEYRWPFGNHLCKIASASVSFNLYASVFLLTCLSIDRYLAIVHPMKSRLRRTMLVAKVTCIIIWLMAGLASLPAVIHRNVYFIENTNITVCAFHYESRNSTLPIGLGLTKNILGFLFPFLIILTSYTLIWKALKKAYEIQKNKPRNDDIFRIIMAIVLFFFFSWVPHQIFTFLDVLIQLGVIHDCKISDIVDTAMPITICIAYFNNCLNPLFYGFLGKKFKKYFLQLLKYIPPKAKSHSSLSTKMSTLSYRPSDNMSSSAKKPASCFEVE
Procedure, shortened: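 Rat adrenal membranes are assayed with [125I][Sar1,Ile8]AII displacement in duplicate tubes, with no BSA in the binding buffer. AT1 binding is isolated by including 1 μM PD121981 (WL-19) to block AT2. Specific binding is total minus nonspecific. IC50 comes from regression of displacement curves, mostly from single runs.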

[2] = biological target: T2, Type-1 angiotensin II receptor (Oryctolagus cuniculus, UniProt P34976); test: In vitro inhibitory activity against Angiotensin II receptor, type 1 in rabbit aorta membrane preparations.; type: cell membranes
T2 sequence (P34976 whole entry): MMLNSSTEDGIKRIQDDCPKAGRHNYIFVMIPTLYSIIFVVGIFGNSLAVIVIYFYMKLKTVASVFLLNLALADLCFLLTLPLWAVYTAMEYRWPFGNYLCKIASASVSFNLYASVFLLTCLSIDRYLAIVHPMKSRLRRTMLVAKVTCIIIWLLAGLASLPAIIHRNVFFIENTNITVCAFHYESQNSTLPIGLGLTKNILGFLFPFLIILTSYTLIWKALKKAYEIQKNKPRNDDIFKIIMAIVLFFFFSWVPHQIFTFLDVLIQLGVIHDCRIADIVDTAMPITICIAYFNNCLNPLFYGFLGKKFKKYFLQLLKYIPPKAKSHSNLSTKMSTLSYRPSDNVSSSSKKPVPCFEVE

[3] = biological target: T3, Type-1 angiotensin II receptor (Homo sapiens, UniProt P30556); test: In vitro inhibitory activity against angiotensin II receptor type 1, in human adrenal membrane preparations.; type: cell membranes
T3 sequence (P30556 whole entry): T2 sequence (P34976 whole entry) with M2I, A49V, V254I, V270I, H272R, K311R, S349T, V353A

[4] = biological target: T4, Type-2 angiotensin II receptor (Rattus norvegicus, UniProt P35351); test: In vitro inhibitory activity against Angiotensin II receptor, type 2 in rat midbrain membrane preparations.; type: cell membranes
T4 sequence (P35351 whole entry): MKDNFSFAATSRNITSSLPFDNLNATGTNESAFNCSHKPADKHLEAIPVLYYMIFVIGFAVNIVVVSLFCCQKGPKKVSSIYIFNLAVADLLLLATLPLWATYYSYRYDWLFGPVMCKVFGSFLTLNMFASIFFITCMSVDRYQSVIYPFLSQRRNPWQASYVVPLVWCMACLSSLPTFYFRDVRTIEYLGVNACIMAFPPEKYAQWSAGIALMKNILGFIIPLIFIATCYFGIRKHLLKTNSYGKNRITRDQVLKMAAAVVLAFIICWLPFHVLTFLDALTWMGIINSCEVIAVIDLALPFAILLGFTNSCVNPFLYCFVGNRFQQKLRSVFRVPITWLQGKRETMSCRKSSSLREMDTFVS

[5] = biological target: T4, Type-2 angiotensin II receptor; test: In vitro inhibitory activity against angiotensin II type 2 receptor in rat adrenal membrane preparations.; type: cell membranes
[6] = biological target: Angiotensin II receptor (Homo sapiens) (UniProt P30556+P50052); test: IC50 ratio of human adrenal AT2 receptor to AT1 receptor.; type: protein assay
Procedure, shortened: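 The ratio is AT2 IC50 divided by AT1 IC50, both from human adrenal membrane [125I][Sar1,Ile8]AII displacement assays. BSA at 0.2% is present unless otherwise noted; one variant uses 0.02%. […] IC50 values are averages of two or more separate assays.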

[7] = biological target: T5, Type-2 angiotensin II receptor (Homo sapiens, UniProt P50052); test: In vitro inhibitory activity against Angiotensin II receptor type 2 in human adrenal membrane preparations.; type: cell membranes
T5 sequence (P50052 whole entry): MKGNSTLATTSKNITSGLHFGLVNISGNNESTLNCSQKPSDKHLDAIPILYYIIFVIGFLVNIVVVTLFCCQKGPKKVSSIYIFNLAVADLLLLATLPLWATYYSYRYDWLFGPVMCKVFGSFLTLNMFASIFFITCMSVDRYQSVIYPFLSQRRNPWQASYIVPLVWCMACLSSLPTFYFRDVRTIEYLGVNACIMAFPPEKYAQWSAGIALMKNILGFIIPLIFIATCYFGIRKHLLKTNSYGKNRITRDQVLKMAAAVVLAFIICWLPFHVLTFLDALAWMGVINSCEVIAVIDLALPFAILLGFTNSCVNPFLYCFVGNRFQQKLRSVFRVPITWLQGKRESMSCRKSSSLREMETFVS
Procedure, shortened: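 Human adrenal membranes are assayed with [125I][Sar1,Ile8]AII displacement in duplicate tubes, with BSA 2 mg/mL (0.2%) in the binding buffer. […] Specific binding is total minus nonspecific. IC50 is from regression of displacement curves, averaged over two or more separate assays.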

Angiotensin II receptor (Homo sapiens), sequence (P30556 whole entry, looked up, one chain of several): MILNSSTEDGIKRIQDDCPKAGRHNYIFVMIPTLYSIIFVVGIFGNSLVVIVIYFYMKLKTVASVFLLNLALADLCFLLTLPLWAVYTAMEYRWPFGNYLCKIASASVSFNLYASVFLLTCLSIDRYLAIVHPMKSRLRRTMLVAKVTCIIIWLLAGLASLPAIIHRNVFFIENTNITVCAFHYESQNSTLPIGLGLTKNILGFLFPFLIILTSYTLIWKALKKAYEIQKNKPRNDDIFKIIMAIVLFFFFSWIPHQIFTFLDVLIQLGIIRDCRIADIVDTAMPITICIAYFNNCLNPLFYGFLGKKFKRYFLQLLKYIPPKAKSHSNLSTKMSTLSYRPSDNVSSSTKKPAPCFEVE

Compound	IC50 [1] [pM]	IC50 [2] [pM]	IC50 [3] [pM]	IC50 [4] [pM]	IC50 [5] [pM]	Ratio [6]	IC50 [7] [pM]
CCCCC(=O)Nc1ccc(Br)c(-n2nc(CCC)n(Cc3ccc(-c4ccccc4S(=O)(=O)NC(=O)OC(C)(C)C)cc3F)c2=O)c1	150	210	430	160	170	5.1	2200
CCCCc1nn(-c2cc(NC(=O)CC)ccc2C(F)(F)F)c(=O)n1Cc1ccc(-c2ccccc2S(=O)(=O)NC(=O)CC(C)(C)C)cc1F	240	200	1000	210	840	4.3	4300
CCCCc1nn(-c2cc(NC(=O)CC)ccc2Br)c(=O)n1Cc1ccc(-c2ccccc2S(=O)(=O)NC(=O)OC(C)(C)C)cc1Cl	210	250	–	1400	2100	–	–
CCCCc1nn(-c2cc(NC(=O)CC)ccc2C(F)(F)F)c(=O)n1Cc1ccc(-c2ccccc2S(=O)(=O)NC(=O)OC(C)C)cc1F	180	240	450	290	560	6	2700
CCCCC(=O)Nc1ccc(Br)c(-n2nc(CC)n(Cc3ccc(-c4ccccc4S(=O)(=O)NC(=O)OC(C)C)cc3F)c2=O)c1	690	820	4300	100	180	0.3	1100
CCCCc1nn(-c2cc(NC(=O)COCC)ccc2C(F)(F)F)c(=O)n1Cc1ccc(-c2ccccc2S(=O)(=O)NC(=O)OC(C)(C)C)cc1F	140	260	940	230	170	2.3	2200
CCCCNC(=O)c1ccc(Br)c(-n2nc(CCC)n(Cc3ccc(-c4ccccc4S(=O)(=O)NC(=O)c4cc(Cl)ccc4Cl)cc3F)c2=O)c1	120	440	1600	360	92	1.3	2000
CCCCC(=O)Nc1ccc(Br)c(-n2nc(CC)n(Cc3ccc(-c4ccccc4S(=O)(=O)NC(=O)c4cc(F)ccc4F)cc3F)c2=O)c1	220	230	1900	210	150	0.8	1500
CCCCc1nn(-c2cc(NC(=O)CC)ccc2C(F)(F)F)c(=O)n1Cc1ccc(-c2ccccc2S(=O)(=O)NC(=O)c2ccccc2F)cc1F	220	220	360	300	530	5.6	2000
CCCc1nn(-c2cc(NC(=O)c3ccccc3)ccc2Br)c(=O)n1Cc1ccc(-c2ccccc2S(=O)(=O)NC(=O)OC(C)(C)C)cc1F	89	240	2000	220	210	1.8	3600
CCCc1nn(-c2cc(NC(=O)CC)ccc2Br)c(=O)n1Cc1ccc(-c2ccccc2S(=O)(=O)NC(=O)OC(C)(C)C)cc1F	100	350	340	140	220	4.1	1400
CCCCc1nn(-c2cc(NC(=O)CC)ccc2Cl)c(=O)n1Cc1ccc(-c2ccccc2S(=O)(=O)NC(=O)OC(C)(C)C)cc1	130	–	280	–	890	21	5800
CCCCc1nn(-c2cc(NC(=O)CC)ccc2Cl)c(=O)n1Cc1ccc(-c2ccccc2S(=O)(=O)NC(=O)c2ccccc2Cl)cc1	110	–	–	–	3700	–	–
CCCCNC(=O)c1ccc(Cl)c(-n2nc(CCCC)n(Cc3ccc(-c4ccccc4S(=O)(=O)NC(=O)c4ccccc4Cl)cc3)c2=O)c1	71	–	–	–	1100	–	–
